What all share (format): functional
The subject of one assay is Providencia rettgeri. Put plainly: Antimicrobial activity against Providencia rettgeri 21205 by two fold serial dilution technique. An outline of the steps:
(§1)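 MIC determined by twofold serial broth dilution in nutrient broth, reported in μg/mL.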

Another assay deals with Serratia marcescens. Nature of the assay: Antimicrobial activity against Serratia marcescens 20019 by two fold serial dilution technique. In short, it runs like this:
as §1

The subject of assay [1] is Staphylococcus aureus. Nature of the assay: Antimicrobial activity against penicillin-resistant Staphylococcus aureus 9606 by two fold serial dilution technique. An outline of the steps:
(§2)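 MIC determined by twofold serial dilution in nutrient broth; values reported in μg/mL.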

The test system of assay [2] is Proteus mirabilis. Nature of the assay: Antimicrobial activity against Proteus mirabilis 9900 by two fold serial dilution technique. In short, it runs like this: as §1
Assay [3] concerns Escherichia coli. Nature of the assay: Antimicrobial activity against Escherichia coli 20341 by two fold serial dilution technique. In short, it runs like this:
as §1

In assay [4] the test system is Escherichia coli. Put plainly: Antimicrobial activity against Escherichia coli 15119 by two fold serial dilution technique. In short, it runs like this: as §1
Assay [5] has as its system Staphylococcus aureus. Nature of the assay: Antimicrobial activity against methicillin-resistant Staphylococcus aureus 15097 by two fold serial dilution technique. In short, it runs like this:
as §2

The test system of another assay is Streptococcus pneumoniae. Put plainly: Antimicrobial activity against Streptococcus pneumoniae 1985 by two fold serial dilution technique. In short, it runs like this: as §1
Assay [6] deals with Klebsiella pneumoniae. Nature of the assay: Antimicrobial activity against Klebsiella pneumoniae 20468 by two fold serial dilution technique. In short, it runs like this:
as §1

A further assay deals with Enterococcus faecalis. Put plainly: Antimicrobial activity against Streptococcus faecalis 20688 by two fold serial dilution technique. In short, it runs like this: as §1
The next assay has as its system Morganella morganii. Nature of the assay: Antimicrobial activity against Proteus morganii 15153 by two fold serial dilution technique. An outline of the steps: as §1
Assay [7] relates to Enterobacter cloacae. Put plainly: Antimicrobial activity against Enterobacter cloacae 9659 by two fold serial dilution technique. In short, it runs like this:
as §1

For assay [8], the system named is Staphylococcus aureus. Put plainly: Antimicrobial activity against Staphylococcus aureus 9537 by two fold serial dilution technique. In short, it runs like this: as §1
Assay [9] has as its system Proteus mirabilis. Nature of the assay: Antimicrobial activity against Proteus mirabilis 9716 by two fold serial dilution technique. An outline of the steps: as §1
The next assay relates to Pseudomonas aeruginosa. Put plainly: Antimicrobial activity against Pseudomonas aeruginosa 9843 by two fold serial dilution technique. An outline of the steps:
as §1

The test system of assay [10] is Staphylococcus aureus. Put plainly: Antimicrobial activity against Staphylococcus aureus 9537 by two fold serial dilution technique in presence of 50% serum.
Assay [11] relates to Enterobacter cloacae. Put plainly: Antimicrobial activity against Enterobacter cloacae 9656 by two fold serial dilution technique. In short, it runs like this:
as §1

In assay [12] the test system is Klebsiella pneumoniae. Nature of the assay: Antimicrobial activity against Klebsiella pneumoniae 15130 by two fold serial dilution technique. In short, it runs like this:
as §1

Another assay deals with Streptococcus pyogenes. Nature of the assay: Antimicrobial activity against Streptococcus pyogenes 9604 by two fold serial dilution technique. An outline of the steps:
as §1

Structures are written as SMILES. Values after ≈ are worked out from the molar mass of the structure shown.

As usually defined, the MIC is the least concentration at which growth counts as inhibited. On to `CC1=C(C(=O)O)N2C(=O)[C@@H](NC(=O)COc3ccccc3)[C@H]2SC1=O`, for which the MIC in the assay on Providencia rettgeri was above 125 µg/mL; against Serratia marcescens, above 125 µg/mL; with Staphylococcus aureus [1], 125 µg/mL (≈ 345 µM); in the assay with Proteus mirabilis [2], 125 µg/mL (≈ 345 µM); against Escherichia coli [3] it was above 125 µg/mL; in the assay with Escherichia coli [4], above 125 µg/mL. Further, the MIC against Staphylococcus aureus [5] is above 125 µg/mL; against Streptococcus pneumoniae it was 32 µg/mL (≈ 88.3 µM); with Klebsiella pneumoniae [6], above 125 µg/mL; against Enterococcus faecalis, 63 µg/mL (≈ 174 µM); against Morganella morganii, above 125 µg/mL; in the assay with Enterobacter cloacae [7] it was above 125 µg/mL. Besides, the MIC against Staphylococcus aureus [8] was 8 µg/mL (≈ 22.1 µM); against Proteus mirabilis [9], 125 µg/mL (≈ 345 µM); with Pseudomonas aeruginosa, above 125 µg/mL; in the assay on Staphylococcus aureus [10], above 63 µg/mL; in the assay with Enterobacter cloacae [11] it was above 125 µg/mL; in the assay with Klebsiella pneumoniae [12] it was above 125 µg/mL. This compound also registered an MIC in the assay on Streptococcus pyogenes of 32 µg/mL (≈ 88.3 µM).

With `CC(=O)OCC1=C(C(=O)O)N2C(=O)[C@@H](NC(=O)Cc3cccs3)[C@H]2SC1=O`, the MIC was above 125 µg/mL in the assay on Providencia rettgeri; above 125 µg/mL in the assay with Serratia marcescens; 16 µg/mL (≈ 39 µM) in the assay with Staphylococcus aureus [1]; 32 µg/mL (≈ 78 µM) against Proteus mirabilis [2]; above 125 µg/mL in the assay on Escherichia coli [3]; above 125 µg/mL in the assay with Escherichia coli [4]. For the same compound, the MIC against Staphylococcus aureus [5] was above 125 µg/mL; against Streptococcus pneumoniae, 1 µg/mL (≈ 2.44 µM); in the assay on Klebsiella pneumoniae [6] it was above 125 µg/mL; in the assay with Enterococcus faecalis it was 125 µg/mL (≈ 305 µM); with Morganella morganii it was above 125 µg/mL; against Enterobacter cloacae [7] it was above 125 µg/mL. The MIC with Staphylococcus aureus [8] was 4 µg/mL (≈ 9.75 µM); against Proteus mirabilis [9] it was 63 µg/mL (≈ 153 µM); against Pseudomonas aeruginosa, above 125 µg/mL; in the assay on Staphylococcus aureus [10], 63 µg/mL; against Enterobacter cloacae [11], above 125 µg/mL; with Klebsiella pneumoniae [12] it was above 125 µg/mL. The same compound returned an MIC with Streptococcus pyogenes of 1 µg/mL (≈ 2.44 µM).

With `CC1=C(C(=O)O)N2C(=O)[C@@H](N)[C@H]2SC1=O.Cc1ccc(S(=O)(=O)O)cc1`, the MIC against Providencia rettgeri is 125 µg/mL; with Serratia marcescens, above 125 µg/mL; in the assay on Staphylococcus aureus [1], above 125 µg/mL; with Proteus mirabilis [2] it was above 125 µg/mL; in the assay on Escherichia coli [3], above 125 µg/mL; against Escherichia coli [4] it was above 125 µg/mL. The MIC against Staphylococcus aureus [5] is 125 µg/mL; against Streptococcus pneumoniae it was 63 µg/mL; with Klebsiella pneumoniae [6] it was above 125 µg/mL; in the assay on Enterococcus faecalis it was 32 µg/mL; in the assay with Morganella morganii, above 125 µg/mL; in the assay with Enterobacter cloacae [7], above 125 µg/mL. The MIC against Staphylococcus aureus [8] is 32 µg/mL; with Proteus mirabilis [9], 125 µg/mL; in the assay on Pseudomonas aeruginosa, above 125 µg/mL; in the assay on Staphylococcus aureus [10] it was above 63 µg/mL; in the assay on Enterobacter cloacae [11] it was above 125 µg/mL; in the assay with Klebsiella pneumoniae [12], above 125 µg/mL. Besides, the MIC in the assay on Streptococcus pyogenes turned out to be 125 µg/mL.

`CC1=C(C(=O)O)N2C(=O)[C@@H](NC(=O)Cc3cccs3)[C@H]2SC1=O`: the MIC in the assay on Providencia rettgeri was above 125 µg/mL; in the assay with Serratia marcescens, above 125 µg/mL; with Staphylococcus aureus [1], above 125 µg/mL; with Proteus mirabilis [2] it was 63 µg/mL (≈ 179 µM); with Escherichia coli [3] it was above 125 µg/mL; against Escherichia coli [4], above 125 µg/mL. Further, the MIC was above 125 µg/mL against Staphylococcus aureus [5]; 63 µg/mL (≈ 179 µM) in the assay on Streptococcus pneumoniae; above 125 µg/mL against Klebsiella pneumoniae [6]; 63 µg/mL (≈ 179 µM) in the assay on Enterococcus faecalis; above 125 µg/mL with Morganella morganii; above 125 µg/mL in the assay with Enterobacter cloacae [7]. Also, the MIC in the assay on Staphylococcus aureus [8] was 8 µg/mL (≈ 22.7 µM); in the assay on Proteus mirabilis [9] it was 63 µg/mL (≈ 179 µM); against Pseudomonas aeruginosa, above 125 µg/mL; in the assay with Staphylococcus aureus [10] it was above 63 µg/mL; against Enterobacter cloacae [11], above 125 µg/mL; in the assay with Klebsiella pneumoniae [12] it was above 125 µg/mL. In addition, the lowest concentration to inhibit growth with Streptococcus pyogenes (MIC) was 125 µg/mL (≈ 355 µM).

On to `CC(=O)OCC1=C(C(=O)O)N2C(=O)[C@@H](NC(=O)Cc3cccs3)[C@H]2SC1` [CEPHALOTHIN], for which the MIC against Providencia rettgeri was 63 µg/mL (≈ 159 µM); in the assay with Serratia marcescens, above 125 µg/mL; with Staphylococcus aureus [1], 0.5 µg/mL (≈ 1.26 µM); in the assay with Proteus mirabilis [2] it was 1 µg/mL (≈ 2.52 µM); in the assay with Escherichia coli [3], 16 µg/mL (≈ 40.4 µM); in the assay on Escherichia coli [4], 16 µg/mL (≈ 40.4 µM). In addition, the MIC against Staphylococcus aureus [5] was 32 µg/mL (≈ 80.7 µM); in the assay with Streptococcus pneumoniae it was 0.06 µg/mL (≈ 0.151 µM); against Klebsiella pneumoniae [6], above 125 µg/mL; against Enterococcus faecalis, 32 µg/mL (≈ 80.7 µM); in the assay on Morganella morganii, above 125 µg/mL; with Enterobacter cloacae [7], above 125 µg/mL. The MIC against Staphylococcus aureus [8] is 0.13 µg/mL (≈ 0.328 µM); in the assay on Proteus mirabilis [9], 2 µg/mL (≈ 5.04 µM); in the assay on Pseudomonas aeruginosa, above 125 µg/mL; in the assay with Staphylococcus aureus [10], 8 µg/mL; with Enterobacter cloacae [11] it was above 125 µg/mL; with Klebsiella pneumoniae [12] it was 16 µg/mL (≈ 40.4 µM). For the same compound, the MIC in the assay on Streptococcus pyogenes came out at 0.13 µg/mL (≈ 0.328 µM).

The values above are taken from ChEMBL document CHEMBL3227971, “Synthesis and antibacterial activity of 2-oxocephalosporins” (1979).
